ChEMBL document CHEMBL4673214, “Synthesis and antibacterial bioactivities of cationic deacetyl linezolid amphiphiles” (Eur J Med Chem, 2018)
Calls of active or inactive are those of the source. The calls are words filed in the database; no cut-off is given here.

Tests used:
Staphylococcus aureus [1] = test: Resistance ratio of compound MIC for methicillin-resistant Staphylococcus aureus after 20 passages to compound MIC for methicillin-resistant Staphylococcus aureus after 16 to 20 hrs by CLSI-based broth microdilution method; type: functional
Summary of the method: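 Serial passaging: after each 24 h MIC assay, cells grown at 1/2 MIC were transferred and the MIC assayed again, for 20 passages. Done with S. aureus, E. coli and MRSA. MIC plotted against days of passage. Experiment repeated twice.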

Staphylococcus aureus [2] = test: Antibiofilm activity against Staphylococcus aureus ATCC 29213 assessed as inhibition of biofilm formation incubated for 24 hrs by crystal violet staining assay; type: functional
Summary of the method: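 Twofold serial dilutions in MHB received 1:1000-diluted exponential-phase bacteria and were incubated 24 h at 37 °C. Wells were rinsed, stained with 0.1% crystal violet for 10 min and dissolved in ethanol, and OD540 was read. MBIC80 was the concentration inhibiting 80% of biofilm formation versus untreated wells, taken from dose-response curves.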

Escherichia coli [3] = test: Antibiofilm activity against 24 hrs preformed biofilm of Escherichia coli ATCC 25922 assessed as eradication of preformed biofilm incubated for 24 hrs by crystal violet staining assay; type: functional
Staphylococcus aureus [4] = test: Antibiofilm activity against 24 hrs preformed biofilm of Staphylococcus aureus ATCC 29213 assessed as eradication of preformed biofilm incubated for 24 hrs by crystal violet staining assay; type: functional
Escherichia coli [5] = test: Antibiofilm activity against 72 hrs preformed biofilm of Escherichia coli ATCC 25922 assessed as biofilm viability at 128 ug/ml incubated for 24 hrs by […] (reference value: 16.1 log10CFU); type: functional; settings: dose 128 µg/ml
Summary of the method: (§1)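 E. coli from mid-log phase was diluted to ~10^5 CFU/mL in M9 medium with 0.02% casamino acids and 0.5% glycerol and formed biofilm without shaking for 72 h. Wells were PBS-washed, then treated with 2-128 µg/mL for 24 h at 37 °C; medium-only wells served as control. Cells were released with trypsin-EDTA and plated as tenfold dilutions. Viability was given as log10 CFU/well.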

Escherichia coli [6] = test: Antibiofilm activity against 72 hrs preformed biofilm of Escherichia coli ATCC 25922 assessed as biofilm viability at 32 ug/ml incubated for 24 hrs by […] (reference value: 16.1 log10CFU); type: functional; settings: dose 32 µg/ml; summary of the method: as §1
Escherichia coli [7] = test: Antibiofilm activity against 72 hrs preformed biofilm of Escherichia coli ATCC 25922 assessed as biofilm viability at 2 ug/ml incubated for 24 hrs by […] (reference value: 16.1 log10CFU); type: functional; settings: dose 2 µg/ml; summary of the method: as §1
Staphylococcus aureus [8] = test: Antibiofilm activity against 24 hrs preformed biofilm of Staphylococcus aureus ATCC 29213 assessed as biofilm viability at 64 ug/ml incubated for 24 hrs by crystal violet staining analysis (reference value: 18.9 1og10CFU); type: functional; settings: dose 64 µg/ml
Staphylococcus aureus [9] = test: Antibiofilm activity against 24 hrs preformed biofilm of Staphylococcus aureus ATCC 29213 assessed as biofilm viability at 4 ug/ml incubated for 24 hrs by crystal violet staining analysis (reference value: 18.9 1og10CFU); type: functional; settings: dose 4 µg/ml
Staphylococcus aureus [10] = test: Antibiofilm activity against 24 hrs preformed biofilm of Staphylococcus aureus ATCC 29213 assessed as biofilm viability at 2 ug/ml incubated for 24 hrs by crystal violet staining analysis (reference value: 18.9 1og10CFU); type: functional; settings: dose 2 µg/ml
Staphylococcus aureus [11] = test: Bactericidal activity against early exponential phase of Staphylococcus aureus ATCC 29213 at 6X MIC measured after 6 hrs by time-kill kinetic assay; type: functional, organism-based
Summary of the method: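 An overnight culture was diluted 1:10,000 in MHB and shaken at 225 rpm and 37 °C for 2 h (early exponential phase), then exposed to compound. Samples taken at intervals were centrifuged, resuspended in PBS, plated as tenfold dilutions on MHA and incubated overnight at 37 °C. CFU/mL were counted. Biological replicates were run.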

Staphylococcus aureus [12] = test: Antibacterial activity against methicillin-resistant Staphylococcus aureus assessed as reduction in bacterial growth following incubation in 50% MHB medium and 50% blood and meaured after incubation with compound for 20 to 24 hrs by agar plate method; type: functional; settings: time 20-24 hrs
Summary of the method: (§2)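 Sheep plasma obtained by centrifuging defibrinated blood at 3500 rpm for 10 min; serum isolated in serum tubes. MRSA at 10^5 CFU/mL in 50% MHB plus 50% serum, plasma or blood, or in MHB alone. Compound dilutions (512 to 4 µg/mL, pre-mixing) added 50 µL to 150 µL bacteria, 37 °C for 20-24 h. Then 20 µL plated on MHA, 37 °C 20-24 h; MBC taken as no colonies. Two repeats.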

Staphylococcus aureus [13] = test: Antibacterial activity against Staphylococcus aureus ATCC 29213 assessed as reduction in bacterial growth compound preincubated with 50% sheep plasma for 3 hrs followed by incubation for 20 to 24 hrs by agar plate method; type: functional; settings: time 20-24 hrs
Summary of the method: (§3)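 Sheep plasma came from centrifuged defibrinated blood. Compound at 512 µg/mL in 50% water/50% plasma was preincubated at 37 °C for 0, 3 or 6 h, then serially diluted (256 to 4 µg/mL). Dilutions were mixed 1:3 with S. aureus suspension (10^5 CFU/mL) and incubated 20-24 h at 37 °C. MBC was taken as no colonies after 20 µL was plated on agar.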

Staphylococcus aureus [14] = test: Antibacterial activity against Staphylococcus aureus ATCC 29213 assessed as reduction in bacterial growth compound preincubated with 50% sheep plasma for 0 hrs followed by incubation for 20 to 24 hrs by agar plate method; type: functional; settings: time 20-24 hrs; summary of the method: as §3
[15] = Selectivity index, ratio of HC50 for Sheep erythrocytes to MIC for Escherichia coli ATCC 25922; type: toxicity
[16] = Selectivity index, ratio of HC50 for Sheep erythrocytes to MIC for Staphylococcus aureus ATCC 29213; type: toxicity
[17] = Hemolytic activity in sheep RBC incubated for 1 hr; type: ADME, cell-based, Ovis aries, Erythrocyte; settings: sheep red blood cells (erythrocytes)
Summary of the method: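 Sheep RBCs were resuspended at 5% in PBS and mixed 3:1 with serial dilutions (2560 to 5 µg/mL, pre-mixing levels), then incubated 1 h at 37 °C. After centrifugation, supernatant A540 was read. Hemolysis % was calculated as (A−A0)/(Atotal−A0)×100, with untreated RBCs as 0% and 0.1% Triton X-100 as total lysis.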

Staphylococcus aureus [18] = test: Antibacterial activity against methicillin-resistant Staphylococcus aureus assessed as reduction in bacterial growth following incubation in 50% MHB medium and 50% serum and meaured after incubation with compound for 20 to 24 hrs by agar plate method; type: functional; settings: time 20-24 hrs; summary of the method: as §2
HeLa = test: Cytotoxicity against human HeLa cells assessed as viable cells by measuring increase in green fluorescence intensity at 1 to 4 ug/mL incubated for 24 hrs by calcein-AM/propidium iodide staining based fluorescence microscopy; type: cell-based; settings: dose 1-4 µg/ml
Summary of the method: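 HeLa cells in 12-well plates were treated 24 h at 1, 2 or 4 µg/mL, with untreated and 0.1% Triton X-100 controls. Cells were stained with 2 µM calcein AM and 4.5 µM propidium iodide for 15 min at 37 °C and imaged by fluorescence microscopy (calcein 500-550 nm band-pass; PI 590-800 nm long-pass). Three repeats.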

Staphylococcus aureus [19] = test: Antibacterial activity against methicillin-resistant Staphylococcus aureus assessed as reduction in bacterial growth following incubation in MHB medium and meaured after incubation with compound for 20 to 24 hrs by agar plate method; type: functional; settings: time 20-24 hrs; summary of the method: as §2

Question: Which Ratio (Staphylococcus aureus [1]) does the source give for `CCCCCCCCCCCN(C[C@H]1CN(c2ccc(N3CCOCC3)c(F)c2)C(=O)O1)C(=O)[C@@H](N)CCCCN.Cl.Cl` here?
Answer: 2

Question: What about the MBIC80 (Staphylococcus aureus [2]) of the same compound?
Answer: 25.9 µg/mL

Question: What about the MBIC90 (Staphylococcus aureus [2]) of the same compound?
Answer: 34.1 µg/mL

Question: What about the MBEC (Escherichia coli [3]) of the same compound?
Answer: 128 µg/mL

Question: And the MBEC80 (Escherichia coli [3])?
Answer: 112.8 µg/mL

Question: What about the MBEC90 (Escherichia coli [3]) of the same compound?
Answer: 120.3 µg/mL

Question: What about the MBEC (Staphylococcus aureus [4]) of the same compound?
Answer: 64 µg/mL

Question: What about the MBEC80 (Staphylococcus aureus [4]) of the same compound?
Answer: 50.2 µg/mL

Question: What about the MBEC90 (Staphylococcus aureus [4]) of the same compound?
Answer: 59.8 µg/mL

Question: What about the Activity (Escherichia coli [5]) of the same compound?
Answer: 5.3 log10CFU

Question: What about the Activity (Escherichia coli [6]) of the same compound?
Answer: 6.1 log10CFU

Question: What about the Activity (Escherichia coli [7]) of the same compound?
Answer: 10.2 log10CFU

Question: And the Activity (Staphylococcus aureus [8])?
Answer: 5.9 log10CFU

Question: And the Activity (Staphylococcus aureus [9])?
Answer: 12.9 log10CFU

Question: And the Activity (Staphylococcus aureus [10])?
Answer: 13.9 log10CFU

Question: And the Activity (Staphylococcus aureus [11])?
Answer: Active

Question: And the MBC (Staphylococcus aureus [12])?
Answer: > 128 mg/L

Question: What about the MBC (Staphylococcus aureus [13]) of the same compound?
Answer: 64 mg/L

Question: And the MBC (Staphylococcus aureus [14])?
Answer: 64 mg/L

Question: And the selectivity ratio [15]?
Answer: 12.5

Question: And the selectivity ratio [16]?
Answer: 50

Question: What about the HC50 at 1 h [17] of the same compound?
Answer: 100 µg/mL

Question: And the MBC (Staphylococcus aureus [18])?
Answer: > 128 mg/L

Question: What about the Activity (HeLa) of the same compound?
Answer: Non-Toxic

Question: What about the MBC (Staphylococcus aureus [19]) of the same compound?
Answer: 128 mg/L
